Assay results as given in the EternaBench riboswitch data.

System: MS2 coat protein
Assay: apparent Kd, MS2 coat protein; higher = weaker binding; RNA-MaP array; FMN 200 µM where present
Outline: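 Designs were transcribed by stalled E. coli RNA polymerase on Illumina sequencing-chip clusters. They were titrated with SNAP-549-labelled MS2 coat protein from 0.7 or 1.5 nM, doubling to 3 µM, without and then with constant ligand. Buffer: 100 mM Tris-HCl pH 7.5, 80 mM KCl, 4 mM MgCl2, BSA, DTT, yeast tRNA, Tween-20. Green signal was normalised to red-channel RNA signal and control-cluster median Fmax. Apparent Kd is the median of filtered per-cluster binding-curve fits.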

[1] = designed as: ON switch for flavin mononucleotide, no ligand
[2] = ligand present: flavin mononucleotide, designed as: ON switch for flavin mononucleotide
[3] = designed as: OFF switch for flavin mononucleotide, no ligand
[4] = ligand present: flavin mononucleotide, designed as: OFF switch for flavin mononucleotide

Sequence | apparent Kd [1] [nM] | apparent Kd [2] [nM] | apparent Kd [3] [nM] | apparent Kd [4] [nM]
GCAGGUUUACGAGGAUAUGGGUGGUACGGACAUGAGGAUCACCCAUGUCUCCCAGAAGGCGUAGCCUAACAAAGAGAACAGGAG | 111 | 19.2 |  | 
GCAGUAAAUAAAUGCACAUGAGGAUCACCCAUGUGGGAGGCACAGGAUAUCGCACCAUAGUGGCGCGAGAAGGGUGAUAAUCUC | 416 | 57.8 |  | 
GCAGUACGCCUGGCAAUUUGCAAGCAGGAUAUCAGGCACCGUGAGACAUGAGGAUCACCCAUGUCUGAGAAGGGCUGGAGUUGC |  |  | 9.68 | 18.9
GCAUAUCAGGGAGGAUAUGACAUGAGGAUCACCCAUGUAAUUAUGGCUCUGUCAGAAGGCCCAUCGUCACUAUAGUGACGAGAC |  |  | 370 | 139
GCAUGCAAGUAGAAGGACGGAUAUUUUGAAAACGUAGGAUAUACAGAAUCAUAUCCACAAGGUUACAUGAGGAUCACCCAUGUA |  |  | 8.19 | 8.08
GCAUGCGUUCGAGGAUAUCGGUGAGAAACGGAACGAGAAGGCGAUCGAAUGUCUCAUCUUAUGAACAUGAGGAUCACCCAUGUA | 299 | 83.2 |  | 
GCAUUGAUAACAGGAUAUAUGAAUCCUACAUGAGGAUCACCCAUGUAGGUGAUCAGCCGUGAUUAGUAGAAGGGUUAUCAAUGC | 13 | 6.49 |  | 
GCCAACUCGUGAGGAUAUGGCACCUUAUUGGUGCCAGAAGGCAUGUCAAUUGACAUGAGGAUCACCCAUGUAUUAUAGUUGGCA | 563 | 88.2 |  | 
GCCAGAGCAGGAUAUUCAAUAAUCCACAUGAGGAUCACCCAUGUCCAGCGAAAGCUGGAGGGAGAAGGGCUCUGGC |  |  | 94.2 | 35.1
GCCAGAGCAGGAUAUUCAAUAUUCCACAUGAGGAUCACCCAUGUCCUGCGAAAGCAGGAGGGAGAAGGGCUCUGGC |  |  | 69.5 | 25.5
GCCAGAGGAGGAUAUCUAAUAUAUCACAUGAGGAUCACCCAUGUCCAGCGAAAGCUGGAGGGAGAAGGCCUCUGGC |  |  | 149 | 29.8
GCCAGGCGAGGAUAUGCGAGGUAGCCUUUGUCCGGAUACUGACAUGAGGAUCACCCAUGUAGAAGGUGCCUAGG |  |  | 70.2 | 258
GCCAUCACAUGAGGAUAUGCUCCCGUUUCGGGAGCAGAAGGCGUGUCAUAAGACAUGAGGAUCACCCAUGUAGUUAAGAUGGCA | 399 | 12.7 |  | 
GCCAUCGCAUGAGGAUAUGCUCCCGUUUCGGGAGCAGAAGGCAUGUCAAAAGACAUGAGGAUCACCCAUGUAGUUAAGAUGGCA | 122 | 7.89 |  | 
GCCAUCGCAUGAGGAUAUGGACAGCUUUGCUGUCCAGAAGGCAUGUCAAUAGACAUGAGGAUCACCCAUGUAGUUAAGAUGGCA | 771 | 52.2 |  | 
GCCAUCGCAUGAGGAUAUGGACAGGUUUCCUGUCCAGAAGGCAUGUCAUAAGACAUGAGGAUCACCCAUGUAGUUAAGAUGGCA | 908 | 45.9 |  | 
GCCAUCGCGUGAGGAUAUGGCACCGUUUCGGUGCCAGAAGGCAUGUCAAAUGACAUGAGGAUCACCCAUGUAGUUAAGAUGGCA | 180 | 13.2 |  | 
GCCAUCGUAUGAGGAUAUGGCACCGAAACGGUGCCAGAAGGCAUGUCAAUAGACAUGAGGAUCACCCAUGUUUUAUCGAUGGCA | 89.7 | 23.5 |  | 
GCCCUCGCUGAGGAUAUUAUCUGGCUCGAUUGAUAAGAAGGCAGUACAUGAGGAUCACCCAUGUGGUUCGUUCG |  |  | 69.5 | 265
GCCUAUUCGUGCAGUUAAGGAGCUCAGGAUAUCGCAAUAACAUGAGGAUCACCCAUGUCCGAAUACGAGAAGGGAGGUCCGACG | 140 | 13.9 |  | 
GCCUUAUCCGUCAGGAUAUACAUUUGUUAGUUGUUGUAGAAGGGACAUGAGGAUCACCCAUGUACAUUACAUUG |  |  | 19.4 | 22.4
GCCUUAUCCGUCAGGAUAUACAUUUUUUAGUUGUUGUAGAAGGGACAUGAGGAUCACCCAUGUACAUUACAUUG |  |  | 21.1 | 21.8
GCGAACUGUGUAGGAUAUUGAGCACUUUUGGAGCAAGAAGGACACCAAGUGCUGACUAUACAUGAGGAUCACCCAUGUUCAGCA | 30.9 | 17.1 |  | 
GCGAUUAAGUAGAAGGUACGUUAUAAGUCAAUGUAAGGAUAUACUGACAUGAGGAUCACCCAUGUUUAAUUUGUUUACUGUCGC | 7.34 | 5.7 |  | 
GCGAUUUUGUAAGGAUAUACACGAGUUUCAAGUGUAGAAGGUACUUACAUGAGGAUCACCCAUGUAUACUUGGAUAAUAGUCGC | 27.9 | 23.3 |  | 
GCGAUUUUUAGAUUUUAAUAAUUUACAGAAGGUGAUAUACUUACAUGAGGAUCACCCAUGUUAUUCAAGGAUAUGUAGAUACUC | 308 | 31 |  | 
GCGGAAGGCACAGGAUAUCGUCCUUAGUUGGUACGAGAAGGGUGGCGCUGCCACAUGAGGAUCACCCAUGUGCCUUGACUAUAG | 245 | 1180 |  | 
GCGUACAUAUCAGGAUAUCAUAUUAUUGUUUAACUCAGUGUAUACAUGAGGAUCACCCAUGUUCUUGAGAAGGGAUAUGUACGC |  |  | 8.15 | 8.79
